As a reminder, the IC50 is the concentration needed to halve the response being measured. As usually defined, the Papp is the rate of passage across a membrane or cell layer, normalised by area and donor concentration.

Data on 17 compounds can be found in ChEMBL document CHEMBL5532647, “Design, synthesis, ADME and biological evaluation of benzylpiperidine and benzylpiperazine derivatives as novel reversible monoacylglycerol lipase (MAGL) inhibitors” (Eur J Med Chem, 2024).

Structures are written as SMILES. Values after ≈ are worked out from the molar mass of the structure shown. Active and inactive are the calls of the source. The calls are words filed in the database; no cut-off is given here.

Data set [1] deals with T1, Monoglyceride lipase (Mus musculus) (UniProt O35678).
T1 sequence (whole entry): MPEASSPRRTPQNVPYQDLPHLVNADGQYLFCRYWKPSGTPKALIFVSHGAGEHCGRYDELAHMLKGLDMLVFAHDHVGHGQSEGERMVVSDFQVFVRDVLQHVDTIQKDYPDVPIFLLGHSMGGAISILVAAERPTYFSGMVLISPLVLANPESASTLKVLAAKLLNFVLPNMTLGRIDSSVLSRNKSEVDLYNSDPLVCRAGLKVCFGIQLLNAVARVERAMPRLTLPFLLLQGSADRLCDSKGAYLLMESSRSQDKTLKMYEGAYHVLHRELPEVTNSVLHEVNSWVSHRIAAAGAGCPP
Description: Displacement of TAMRA-FP from mouse brain MAGL at 1 uM incubated with compound for 5 mins followed by ABPP assay. Type of data set: tissue-based.

The target in another data set is T2, Monoglyceride lipase (Homo sapiens, UniProt Q99685).
T2 sequence (Q99685 whole entry): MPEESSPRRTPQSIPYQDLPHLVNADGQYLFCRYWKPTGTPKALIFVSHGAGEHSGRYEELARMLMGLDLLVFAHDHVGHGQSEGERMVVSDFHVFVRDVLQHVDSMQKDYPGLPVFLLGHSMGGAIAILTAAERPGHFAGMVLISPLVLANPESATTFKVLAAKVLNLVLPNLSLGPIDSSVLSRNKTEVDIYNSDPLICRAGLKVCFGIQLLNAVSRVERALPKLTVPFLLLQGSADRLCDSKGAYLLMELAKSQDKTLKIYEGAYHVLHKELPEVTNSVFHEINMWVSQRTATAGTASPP
The data set can be described thus: Inhibition of human recombinant MAGL using 4-nitrophenylacetate as substrate incubated for 30 mins by microplate reader analysis.

Data set [2] concerns the target T3, Monoacylglycerol lipase ABHD6 (Mus musculus) (UniProt Q8R2Y0).
T3 sequence (whole entry): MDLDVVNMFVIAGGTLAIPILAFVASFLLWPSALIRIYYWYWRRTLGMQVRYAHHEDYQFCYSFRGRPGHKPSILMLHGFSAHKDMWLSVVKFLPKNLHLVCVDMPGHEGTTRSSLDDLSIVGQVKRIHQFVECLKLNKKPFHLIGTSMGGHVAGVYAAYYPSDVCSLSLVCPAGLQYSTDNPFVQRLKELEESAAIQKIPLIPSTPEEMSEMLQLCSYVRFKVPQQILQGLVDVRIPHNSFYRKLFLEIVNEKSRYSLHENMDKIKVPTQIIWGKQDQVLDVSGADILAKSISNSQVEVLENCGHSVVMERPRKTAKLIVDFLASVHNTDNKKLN
Description: Displacement of TAMRA-FP from mouse brain ABHD6 at 10 uM incubated with compound for 5 mins followed by ABPP assay. The format is tissue-based. The method, boiled down: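 Mouse brain membranes (2 mg/mL final, in PBS) preincubated 25 min at 25 °C with test compound (10 μM final) or DMSO vehicle. Controls: JZL-184, URB597 4 μM, WWL70 10 μM, THL, MAFP 5 μM. TAMRA-FP 125 nM final added for 5 min at 25 °C. Reaction stopped with Laemmli buffer, 3 min at 25 °C then 10 min at 90 °C. Separation by 10% SDS-PAGE, fluorescence scanning, three independent experiments.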

A short description of data set [3]: Stability in human plasma measured after 24 hrs by UV/LC-MS analysis. The format is ADME, cell-free. The settings on record: read-out: Stability. A digest of the protocol: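 Compound (2 mM) incubated at 37 °C in pooled human plasma (55.7 mg protein/mL) with HEPES 25 mM, NaCl 140 mM, pH 7.4. Samples taken at 0–24 h and precipitated with cold acetonitrile. After centrifugation, supernatant analysed by UV/LC-MS. Three independent experiments.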

Data set [4] in a line: Apparent permeability of the compound by PAMPA method. Type of data set: ADME. A digest of the protocol:
(§1)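 Donor solution made from 1 mM DMSO stock diluted in 25 mM phosphate buffer pH 7.4 to 500 μM final. Filter coated with 1% (w/v) phosphatidylcholine in dodecane. Acceptor was 1:1 v/v DMSO/phosphate buffer. Sandwich incubated 5 h at room temperature. Compound in donor and acceptor wells quantified by UV/LC-MS.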
For orientation: In PAMPA a lipid-coated filter parts donor from acceptor wells.

Data set [5] is described as follows: Permeability of the compound assessed as membrane retention rate by PAMPA method. The format is ADME. A digest of the protocol: as §1
Data set [6] can be described thus: Metabolic stability in human liver microsome in presence of NADPH-regenerating system by UV/LC-MS analysis. Type of data set: ADME. The note with it: microsomes. The method, boiled down:
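Compound incubated 1 h at 37 °C with human liver microsomes (0.2 mg/mL) and an NADPH-regenerating system (NADPH 0.2 mM, NADP+ 1 mM, glucose-6-phosphate 4 mM, G6PDH 4 unit/mL, MgCl2 48 mM) in 25 mM phosphate buffer pH 7.4. Quenched with acetonitrile, then centrifuged. Parent and metabolites measured by UV/LC-MS. Percent unmetabolized obtained against reference solutions; three independent experiments.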

Data set [7] in a line: Thermodynamic aqueous solubility of the compound by LC-MS/MS analysis. The format is physicochemical. The settings on record: read-out: Therm_solubility. The method, boiled down: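 Solid compound (1 mg) shaken overnight in 1 mL distilled water at room temperature. Suspension passed through a 0.45 μm nylon filter. Dissolved compound quantified in triplicate by UV/LC-MS or LC-MS/MS against a calibration curve of compound in methanol.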

Consider `O=C(Oc1ccc([N+](=O)[O-])cc1)N1CCC(C(O)(c2ccc3c(c2)OCO3)c2ccc3c(c2)OCO3)CC1`, for which, in data set [1], the result was Active. On to `O=C(c1cc(O)ccc1Sc1ccccc1)N1CCC(Cc2cccc(Sc3cc(C(F)(F)F)ccn3)c2)CC1`, for which, at Monoglyceride lipase, the concentration for half-maximal inhibition (IC50) stood at 0.0323 µM. The same measure, in the same setting: with `O=C(c1cccc(O)c1)N1CCC(Cc2cc(Sc3cc(C(F)(F)F)ccn3)ccc2F)CC1` the figure was 0.0225 µM; with `O=C(c1cc(O)cc(Sc2ccccc2)c1)N1CCC(Cc2cccc(Sc3cc(C(F)(F)F)ccn3)c2)CC1`, 0.0448 µM. The same measure, in the same setting: the same measure for `O=C(c1cccc(O)c1)N1CCC(Cc2cccc(Sc3cccc(C(F)(F)F)n3)c2)CC1`: 0.0132 µM. Consider `CN(Cc1cccc(-c2ccncc2)c1)C(=O)Oc1ccc(-c2ccc(C(N)=O)cc2)cc1`, for which the result in data set [2] was Active. Take `O=C(c1ccc(Sc2ccccc2)c(O)c1)N1CCC(Cc2cccc(Sc3cc(C(F)(F)F)ccn3)c2)CC1`: the IC50 at Monoglyceride lipase came out at 0.242 µM. The same measure, in the same setting: the same measure for `O=C(c1cccc(O)c1)N1CCC(Cc2cccc(Sc3ncccc3C(F)(F)F)c2)CC1`: 0.0071 µM.

As for `O=C(c1ccc(Sc2cccc(C(F)(F)F)c2)cc1)C1CCN(C(=O)c2cc(O)ccc2F)CC1`, the remaining at 24 h in data set [3] is above 99%. In data set [4], the Papp was determined as 1.83 ×10⁻⁶ cm/s. Further, the R% in data set [5] is given as 47%. Further, the Stability in data set [6] stood at 90.71%. Moreover, the solubility thermodynamic in data set [7] was determined as 0.129 ng/mL (≈ 0.256 nM). With `O=C(c1cccc(O)c1)N1CCC(Cc2cccc(Sc3ccc(C(F)(F)F)cn3)c2)CC1`, on Monoglyceride lipase, the IC50 turned out to be 0.0404 µM. Still for that read-out and setting: the same measure for `O=C(Nc1ccc(O)cc1C(=O)N1CCC(Cc2cccc(Sc3cc(C(F)(F)F)ccn3)c2)CC1)c1ccccc1`: 0.112 µM. Still for that read-out and setting: the same measure for `COc1ccc(CC2CCN(C(=O)c3cccc(O)c3)CC2)cc1Sc1cc(C(F)(F)F)ccn1`: 0.0144 µM; for `O=C(Nc1ccc(C(=O)N2CCC(Cc3cccc(Sc4cc(C(F)(F)F)ccn4)c3)CC2)cc1O)c1ccccc1`: above 1 µM.

On to `O=C(Nc1cc(O)cc(C(=O)N2CCC(Cc3cccc(Sc4cc(C(F)(F)F)ccn4)c3)CC2)c1)c1ccccc1`, for which, at Monoglyceride lipase, the 50% inhibitory concentration (IC50) stood at 0.149 µM.

With `O=C(c1cccc(O)c1)N1CCC(Cc2ccc(O)c(Sc3cc(C(F)(F)F)ccn3)c2)CC1`, the IC50 on Monoglyceride lipase worked out at 0.0612 µM. Still for that read-out and setting: the same measure for `COc1ccc(Sc2cc(C(F)(F)F)ccn2)cc1CC1CCN(C(=O)c2cccc(O)c2)CC1`: 0.0491 µM; for `O=C(c1cccc(O)c1)N1CCC(Cc2cc(Sc3cc(C(F)(F)F)ccn3)ccc2O)CC1`: 0.0208 µM.
